We go through 7 compounds from ChEMBL document CHEMBL1153862, “Design, synthesis and biological evaluation of novel fluorinated docetaxel analogues” (Eur J Med Chem, 2009).

pIC50: −log10 of the molar value.

In series [1] the test system is Mus musculus. Nature of the series: Toxicity in BALB/cA nude mouse assessed as change in body weight at 12 mg/kg, iv. To be noted: in vivo.
The subject of series [2] is Mus musculus. Put plainly: Toxicity in BALB/cA nude mouse assessed as change in body weight at 16 mg/kg, iv. The conditions noted are these: in vivo.
Series [3] in a line: Toxicity in Kunming mouse assessed as survival. Type of series: organism-based. To be noted: in vivo. The essentials: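 Healthy Kunming mice of both sexes, 18–22 g, split into 7 weight-matched groups of 10. Single i.p. dose at 92.0, 115.0, 143.0, 179.0, 224.0, 280.0 or 350.0 mg/kg. Behaviour, body weight and deaths recorded over 14 days. LD₅₀ with 95% confidence limits derived by the Bliss method.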

Series [4] deals with A549. Put plainly: Antitumor activity against human A549 cells xenografted BALB/cA mouse at 16 mg/kg, iv relative to control. Format: functional. The essentials:
(§1)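 A549 NSCLC cells were injected s.c. into BALB/cA nude mice (18 ± 3 g, 6 per group). After 2–3 passages, tumors were grafted s.c. at the right oxter. Once tumors were palpable (about 100–300 mm³ in methods; 80–150 mm³ in table footnote), mice were randomized to untreated, docetaxel or treated groups, dosed i.v., and measured by calipers 3 times weekly. T/C% = mean treated/mean control tumor volume × 100, read at day 14.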
Background: In xenograft studies the graft and the host belong to different species.

Series [5] concerns Mus musculus. Nature of the series: Toxicity in BALB/cA nude mouse assessed as survival at 12 mg/kg, iv. The conditions noted are these: in vivo.
For series [6], the system named is Mus musculus. Nature of the series: Toxicity in BALB/cA nude mouse assessed as survival at 16 mg/kg, iv. To be noted: in vivo.
Series [7] concerns A549. Nature of the series: Antitumor activity against human A549 cells xenografted BALB/cA mouse at 12 mg/kg, iv relative to control. Format: functional. The essentials:
as §1

Series [8] relates to SK-OV-3. Nature of the series: Cytotoxicity against human SKOV3 cells after 72 hrs by SRB assay. Format: functional, cell-based. The conditions noted are these: SK-OV-3, 72 h. The essentials:
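SK-OV-3 ovarian cells were grown in RPMI 1640 with 10% FBS at 37 °C and 5% CO2, seeded at 0.4–1.0 × 10⁴ cells/well and treated after 24 h. Compounds were dissolved in DMSO (≤0.1% final) and tested at at least five concentrations for 72 h. Growth was read by SRB at OD 520 nm; tests were run 3 times in quadruplicate. IC50 came from survival-versus-concentration curves.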

The subject of series [9] is A549. Nature of the series: Antitumor activity against human A549 cells xenografted BALB/cA mouse at 18 mg/kg, iv relative to control. Type of series: functional. Summed up:
as §1

Series [10] concerns Mus musculus. Put plainly: Toxicity in BALB/cA nude mouse assessed as change in body weight at 18 mg/kg, iv. The conditions noted are these: in vivo.
Series [11] has as its system Mus musculus. Nature of the series: Toxicity in BALB/cA nude mouse assessed as survival at 18 mg/kg, iv. The conditions noted are these: in vivo.

In general, LD50 refers to the dose expected to kill half of the subjects tested. A word on the T/C: it is the ratio of treated to control. Usually pIC50 stands for the negative decadic logarithm of the IC50, by convention in mol/L. Read a high pIC50 as a low IC50. Take `CC(=O)O[C@@]12CO[C@@H]1C[C@H](O)[C@@]1(C)C(=O)[C@H](O)C3=C(C)[C@@H](OC(=O)[C@H](O)[C@@H](NC(=O)OC(C)(C)CF)c4ccccc4)C[C@@](O)([C@@H](OC(=O)c4ccccc4)[C@H]21)C3(C)C`: the Activity in series [1] is given as -19.1%; in [2] it was -22%; in series [5] it was “Non-toxic”; in series [6], “Non-toxic”. Further, the LD50 in series [3] came to 74.1 mg/kg. Besides, the T/C in series [4] was determined as 37.9%; in [7] it was 41.5%. In series [8], this compound showed a negative-log IC50 (pIC50) of 8.42.

Compound `CC(=O)O[C@@]12CO[C@@H]1C[C@H](O)[C@@]1(C)C(=O)[C@H](O)C3=C(C)[C@@H](OC(=O)[C@H](O)[C@@H](NC(=O)OC(C)(C)C(F)(F)F)c4ccccc4)C[C@@](O)([C@@H](OC(=O)c4cccc(F)c4)[C@H]21)C3(C)C` showed a pIC50 in [8] of 7.47.

Regarding `CC(=O)O[C@@]12CO[C@@H]1C[C@H](O)[C@@]1(C)C(=O)[C@H](O)C3=C(C)[C@@H](OC(=O)[C@H](O)[C@@H](NC(=O)OC(C)(C)CF)c4ccccc4)C[C@@](O)([C@@H](OC(=O)c4cccc(F)c4)[C@H]21)C3(C)C`, the Activity in series [1] is listed as -18%; in series [5], “Non-toxic”; in [10], -31.3%; in series [11], “Non-toxic”. In addition, the T/C in series [9] came out at 30.2%; in series [7], 53.7%. This compound also had a pIC50 in series [8] of 10.52.

Take `CC(=O)O[C@@]12CO[C@@H]1C[C@H](O)[C@@]1(C)C(=O)[C@H](O)C3=C(C)[C@@H](OC(=O)[C@H](O)[C@@H](NC(=O)OC(C)(C)C(F)(F)F)c4ccccc4)C[C@@](O)([C@@H](OC(=O)c4ccccc4)[C@H]21)C3(C)C`: the Activity in series [1] is given as 0%; in [5], “Non-toxic”; in series [10] it was -9.7%; in series [11], “Non-toxic”. The results for the T/C in [9] and in [7] were 72% and 91.8%, respectively. In series [8], this compound showed a pIC50 of 11.00.

With `CC(=O)O[C@@]12CO[C@@H]1C[C@H](O)[C@@]1(C)C(=O)[C@H](O)C3=C(C)[C@@H](OC(=O)[C@H](O)[C@@H](NC(=O)OC(C)(C)C(F)F)c4ccccc4)C[C@@](O)([C@@H](OC(=O)c4ccccc4)[C@H]21)C3(C)C`, the Activity is 0% in series [1], “Non-toxic” in series [5], -7.7% in series [10] and “Non-toxic” in series [11]. The T/C came to 83.5% in [9] and 91.5% in series [7]. In series [8], this compound had a negative logarithm of the IC50 (pIC50) of 10.70.

For the compound `CC(=O)O[C@@]12CO[C@@H]1C[C@H](O)[C@@]1(C)C(=O)[C@H](O)C3=C(C)[C@@H](OC(=O)[C@H](O)[C@@H](NC(=O)OC(C)(C)C(F)F)c4ccccc4)C[C@@](O)([C@@H](OC(=O)c4cccc(F)c4)[C@H]21)C3(C)C`, the Activity is -16.5% in series [1], “Non-toxic” in series [5], -26.7% in [10] and “Non-toxic” in [11]. Besides, the results for the T/C in series [9] and in [7] were 24.4% and 51.7%, respectively. The compound also showed a pIC50 in [8] of 10.30.

As to `CC(=O)O[C@@]12CO[C@@H]1C[C@H](O)[C@@]1(C)C(=O)[C@H](O)C3=C(C)[C@@H](OC(=O)[C@H](O)[C@@H](NC(=O)OC(C)(C)C)c4ccccc4)C[C@@](O)([C@@H](OC(=O)c4ccccc4)[C@H]21)C3(C)C.O.O.O` [DOCETAXEL], the values for the Activity in series [1] and in [5] were -19.6% and “Non-toxic”, respectively. In series [7], the T/C amounted to 43%. Besides, the negative logarithm of the IC50 (pIC50) in [8] is 8.47.
